# Experimental data from ChEMBL document CHEMBL4219186, “Structure-activity relationships in a new class of non-substrate-like covalent inhibitors of the bacterial glycosyltransferase LgtC” (Bioorg Med Chem, 2018).
# The source made the active and inactive calls. No cut-off for these calls is given here.
# How the values were obtained:
# [1] = biological target: T1, LgtC (Neisseria meningitidis) (UniProt Q93EK7); assay: (§1) Inhibition of recombinant Neisseria meningitidis glycosyltransferase LgtC using UDP-Gal/lactose as substrate at 50 uM preincubated for 30 mins with UDP-Gal followed by lactose addition measured after 20 mins in presence of MnCl2 and calf intestinal phosphatase by malachite green dye based enzyme-coupled colorimetric assay relative to control
# T1 sequence (whole entry): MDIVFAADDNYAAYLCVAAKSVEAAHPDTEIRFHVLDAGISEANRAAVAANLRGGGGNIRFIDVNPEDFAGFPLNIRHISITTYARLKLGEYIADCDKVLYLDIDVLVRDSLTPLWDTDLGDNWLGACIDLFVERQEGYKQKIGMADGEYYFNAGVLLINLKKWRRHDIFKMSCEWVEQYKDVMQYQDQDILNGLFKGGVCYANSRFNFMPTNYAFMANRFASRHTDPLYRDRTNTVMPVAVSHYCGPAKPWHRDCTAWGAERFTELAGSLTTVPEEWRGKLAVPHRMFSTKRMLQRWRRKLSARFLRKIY
# Outline: (§2)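 Recombinant N. meningitidis LgtC, activated with 10 mM DTT (1:1, 30 min, 30 °C) and set to 20-50% UDP-Gal turnover. It was pre-incubated 30 min at 30 °C with 25 or 50 µM inhibitor in 13 mM HEPES pH 7.0 containing UDP-Gal 28 µM, MnCl2 5 mM, CIP 10 U/mL, CEL 1 mg/mL, Triton 0.01% and 10% DMSO. Lactose 2 mM was then added for 20 min at 30 °C. Malachite Green read at A620; activity taken against a DMSO control.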
# [2] = biological target: T1, LgtC (Neisseria meningitidis); assay: as §1, with “25” for “50”; outline: as §2
# LgtC [3] = biological target: T2, LgtC (Neisseria meningitidis, UniProt Q93EK7); assay: as §1, with “substrate” for “substrate at 50 uM”
# T2 sequence (Q93EK7 whole entry): T1 sequence (whole entry)
# Outline: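 IC50 set-up using DTT-activated recombinant N. meningitidis LgtC at 20-50% donor turnover. Enzyme was pre-incubated 30 min at 30 °C with inhibitor (0.1-100 or 0.1-50 µM, 10% DMSO), UDP-Gal 28 µM, MnCl2 5 mM, CIP 10 U/mL, CEL 1 mg/mL and Triton 0.01% in 13 mM HEPES pH 7.0. Lactose 2 mM was added for 20 min at 30 °C, then read by Malachite Green phosphate detection at 620 nm.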
# LgtC [4] = biological target: T2, LgtC; assay: (§3) Inhibition of recombinant Neisseria meningitidis glycosyltransferase LgtC using UDP-Gal/lactose as substrate preincubated for 20 mins with UDP-Gal followed by lactose addition measured after 20 mins in presence of MnCl2
# Outline: (§4)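 Dose-response with DTT-activated recombinant N. meningitidis LgtC at 20-50% donor turnover. Pre-incubation was 20 min at 30 °C with inhibitor (0.1-50 up to 0.1-250 µM, 10% DMSO), UDP-Gal 28 µM, MnCl2 5 mM, CIP 10 U/mL, CEL 1 mg/mL and Triton 0.01% in 13 mM HEPES pH 7.0. Lactose 2 mM was then added for 20 min at 30 °C. Malachite Green A620 read-out; triplicate, mean ± SD.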
# [5] = biological target: T1, LgtC (Neisseria meningitidis); assay: as §3; outline: as §4
# [6] = biological target: T1, LgtC (Neisseria meningitidis); assay: Inhibition of recombinant Neisseria meningitidis glycosyltransferase LgtC assessed as ratio of Kinact/Ki using UDP-Gal/lactose as substrate preincubated for 20 mins with UDP-Gal followed by lactose addition measured after 20 mins in presence of MnCl2
# Outline: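 Kinetic parameters from LgtC activity at ranges of inhibitor (0-50 up to 0-250 µM) after 0, 5, 10 and 20 min pre-incubation. Activity, as % of DMSO control, was plotted against pre-incubation time and fitted exponentially to give Kobs. Kobs was then fitted against [I] with the hyperbolic equation to obtain kinact and Ki. Triplicate.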
# LgtC [7] = biological target: T2, LgtC; assay: Inhibition of recombinant Neisseria meningitidis glycosyltransferase LgtC using UDP-Gal/lactose as substrate preincubated for 20 mins with UDP-Gal followed by lactose addition measured after 20 mins in presence of MnCl2 by malachite green dye based colorimetric assay; outline: as §4
# Haemophilus influenzae [8] = assay: Potentiation of human serum-induced killing of Haemophilus influenzae R2866 at 50 uM in presence of 30% v/v human serum pre-incubated for 1 hr followed by drug removal and re-plating of colonies for 24 hrs by bacterial viable count method; format: functional, organism-based
# Outline: (§5)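 Overnight R2866 sBHI culture, diluted to OD590 0.7, was exposed 1 h at 37 °C to 30% v/v normal human serum plus inhibitor (50 or 100 µM); the control received 30% serum alone. Serum and compound were removed by centrifugation and two sBHI washes. Cells were serially diluted and plated on chocolate agar (24 h, 37 °C, 5% CO2) for viable counts. Triplicate, mean.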
# Haemophilus influenzae [9] = assay: Growth inhibition of Haemophilus influenzae R2866 up to 100 uM incubated for 1 hr followed by drug removal and re-plating of colonies for 24 hrs by bacterial viable count method; format: organism-based; conditions: in vivo
# Outline: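 H. influenzae R2866 was grown overnight in supplemented BHI at 37 °C, 180 rpm, then diluted to OD590 0.7. Cells were exposed 1 h at 37 °C to compound (0-200 µM; final DMSO 10%) or DMSO. They were centrifuged, washed twice with sBHI, serially diluted and plated on chocolate agar (24 h, 37 °C, 5% CO2) for viable counts. Triplicate, mean; unpaired t-test.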
# Haemophilus influenzae [10] = assay: Toxicity against Haemophilus influenzae R2866; format: organism-based; conditions: in vivo
# Haemophilus influenzae [11] = assay: Potentiation of human serum-induced killing of Haemophilus influenzae R2866 at 100 uM in presence of 30% v/v human serum pre-incubated for 1 hr followed by drug removal and re-plating of colonies for 24 hrs by bacterial viable count method; format: functional, organism-based; outline: as §5
SMILES,inhibition [1] [%],inhibition [2] [%],IC50 (LgtC [3]) [µM],Ki (LgtC [4]) [µM],Kinact [5] [s⁻¹],Ratio [6] [M⁻¹ s⁻¹],IC50 (LgtC [7]) [µM],other results
CCOC(=O)C1=NN(c2ccccc2)C(=O)/C1=C\c1ccc(OC)c(Br)c1,66,61,,,,,,
COc1ccc(/C=C2\C(=O)N(Cc3ccccc3)N=C2C(F)(F)F)cc1Br,,,12,,,,,
COc1ccc(/C=C2\C(=O)N(c3cccc(C(=O)NCCO)c3)N=C2C(F)(F)F)cc1Br,,,4.3,,,,,
O=C1/C(=C\c2ccccc2)C(C(F)(F)F)=NN1c1ccccc1,,,28,153,0.002,13,63,
COc1ccc(/C=C2\C(=O)N(c3ccccc3)N=C2C(=O)O)cc1Br,58,35,,,,,,
CCOC(=O)CC1=NN(c2ccccc2)C(=O)/C1=C\c1ccc(OC)c(Br)c1,67,32,,,,,,
COc1ccc(/C=C2\C(=O)N(c3ccccc3)N=C2C(F)(F)F)cc1Br,84,80,3.1,7.1,0.0012,163,6.4,Activity (Haemophilus influenzae [8]): inactive; growth inhibition (GI) (Haemophilus influenzae [9]): Non-Toxic
O=C1/C(=C\c2cccc(OCc3ccccc3)c2)C(C(F)(F)F)=NN1c1ccccc1,,,18,50,0.0018,36,38,growth inhibition (GI) (Haemophilus influenzae [9]): Non-Toxic; growth inhibition (GI) (Haemophilus influenzae [10]): Toxic; Activity (Haemophilus influenzae [11]): inactive
O=C1/C(=C\c2cccc(Cl)c2)C(C(F)(F)F)=NN1c1ccccc1,,,,88,0.0016,18,64,
O=C1/C(=C\c2ccc(OCc3ccccc3)cc2)C(C(F)(F)F)=NN1c1ccccc1,,,,4.7,0.0011,238,3.3,
COc1ccc(/C=C2\C(=O)N(c3cccc(C(=O)O)c3)N=C2C(F)(F)F)cc1Br,,,3,,,,,
COc1ccc(/C=C2\C(=O)N(c3ccc(C(=O)O)cc3)N=C2C(F)(F)F)cc1Br,,,2.9,,,,,
CC1=NN(c2ccccc2)C(=O)/C1=C\c1ccccc1C(F)(F)F,,,,,,,,growth inhibition (GI) (Haemophilus influenzae [9]): Non-Toxic; growth inhibition (GI) (Haemophilus influenzae [10]): Toxic; Activity (Haemophilus influenzae [11]): inactive
COc1ccc(/C=C2\C(=O)N(c3ccccc3)N=C2C)cc1Br,43,33,> 50,,,,,
O=C1/C(=C\c2ccc(Cl)cc2)C(C(F)(F)F)=NN1c1ccccc1,,,25,49,0.0009,18,80,
O=C1/C(=C\c2ccc(O)cc2)C(C(F)(F)F)=NN1c1ccccc1,,,,6.8,0.0025,370,5.8,
COc1ccc(/C=C2\C(=O)N(c3ccccc3)N=C2C(N)=O)cc1Br,39,31,,,,,,
COc1ccc(/C=C2\C(=O)N(c3ccccc3)N=C2C(F)(F)F)cc1,,,,19,0.0015,80,8.9,
CCOC(=O)c1ccccc1/C=C1\C(=O)N(c2ccccc2)N=C1C(F)(F)F,,,> 100,,,,,
